Reference: ChEMBL document CHEMBL1158497, “Arylpyrrolizines as inhibitors of microsomal prostaglandin E2 synthase-1 (mPGES-1) or as dual inhibitors of mPGES-1 and 5-lipoxygenase (5-LOX)” (J Med Chem, 2009)
Active and inactive are the calls of the source. No cut-off for these calls is given here.

Assays:
[1] = molecular target: T1, Prostaglandin G/H synthase 2 (Homo sapiens) (UniProt P35354); test: Inhibition of human recombinant COX2 assessed as residual activity at 30 uM preincubated for 5 mins by measuring 12-HHT level using HPLC method relative to control
T1 sequence (whole entry): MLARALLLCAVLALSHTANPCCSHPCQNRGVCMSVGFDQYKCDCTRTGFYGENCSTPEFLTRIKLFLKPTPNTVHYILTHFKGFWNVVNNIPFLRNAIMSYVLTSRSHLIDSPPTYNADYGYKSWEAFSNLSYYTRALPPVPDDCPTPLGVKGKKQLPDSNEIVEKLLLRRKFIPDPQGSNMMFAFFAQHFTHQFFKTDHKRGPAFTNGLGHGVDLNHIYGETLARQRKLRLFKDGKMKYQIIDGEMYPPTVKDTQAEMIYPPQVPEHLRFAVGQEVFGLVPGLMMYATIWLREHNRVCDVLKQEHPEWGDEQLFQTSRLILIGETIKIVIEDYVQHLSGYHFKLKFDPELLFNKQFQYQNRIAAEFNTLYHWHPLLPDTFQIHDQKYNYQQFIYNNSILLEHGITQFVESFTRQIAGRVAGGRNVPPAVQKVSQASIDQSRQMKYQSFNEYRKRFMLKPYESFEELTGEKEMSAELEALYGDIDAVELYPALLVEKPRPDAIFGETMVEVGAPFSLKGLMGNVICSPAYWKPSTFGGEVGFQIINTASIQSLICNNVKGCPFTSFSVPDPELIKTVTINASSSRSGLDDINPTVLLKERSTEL
How it was run: (§1)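 Isolated COX-1 and COX-2 enzymes were each exposed to inhibitor at 30 μM in 0.1% DMSO vehicle. Activity was read as 12-HHT concentration as a percentage of vehicle control, n=3-5, with ANOVA and Tukey HSD versus vehicle.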

Prostaglandin E synthase [2] = molecular target: T2, Prostaglandin E synthase (Homo sapiens, UniProt O14684); test: Inhibition of mPGES1 in IL1-beta treated human A549 cell microsomal membrane assessed as residual enzyme activity after 1 min by measuring PGE2 level using RP-HPLC method; format: microsomes, Microsome
T2 sequence (O14684 whole entry): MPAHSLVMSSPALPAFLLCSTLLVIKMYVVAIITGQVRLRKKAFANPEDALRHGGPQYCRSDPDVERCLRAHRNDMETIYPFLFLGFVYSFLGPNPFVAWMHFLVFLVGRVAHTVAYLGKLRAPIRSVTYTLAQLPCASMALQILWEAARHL
How it was run: (§2)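 Cell-free assay using microsomes from A549 cells as the PGE2 synthase source. Compounds were tested at four concentrations (10 μM, 1 μM, 100 nM, 10 nM; 1 nM where needed) in 0.1% DMSO vehicle. Read-out was PGE2 level as a percentage of vehicle control, n=3-5, with ANOVA and Tukey HSD versus vehicle.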

Prostaglandin E synthase [3] = molecular target: T2, Prostaglandin E synthase; test: Inhibition of mPGES1 in IL1-beta treated human A549 cell microsomal membrane assessed as blockade of PGH2 to PGE2 conversion after 1 min; format: microsomes, Microsome; how it was run: as §2
[4] = Inhibition of 5-lipoxygenase in bovine polymorphonuclear leucocytes assessed as formation of LTB4 by HPLC method; format: cell-based; conditions: Bos taurus
[5] = molecular target: T3, Prostaglandin E synthase (Homo sapiens) (UniProt O14684); test: Inhibition of mPGES1 in IL1-beta treated human A549 cell microsomal membrane assessed as residual enzyme activity at 10 uM after 1 min by measuring PGE2 level using RP-HPLC method relative to control; format: microsomes; conditions: Microsome; how it was run: as §2
T3 sequence (whole entry): T2 sequence (O14684 whole entry)

[6] = molecular target: T4, Prostaglandin G/H synthase 1 (Ovis aries) (UniProt P05979); test: Inhibition of ovine COX1 assessed as residual enzyme activity at 30 uM preincubated for 5 mins by measuring 12-HHT level using HPLC method relative to control; how it was run: as §1
T4 sequence (whole entry): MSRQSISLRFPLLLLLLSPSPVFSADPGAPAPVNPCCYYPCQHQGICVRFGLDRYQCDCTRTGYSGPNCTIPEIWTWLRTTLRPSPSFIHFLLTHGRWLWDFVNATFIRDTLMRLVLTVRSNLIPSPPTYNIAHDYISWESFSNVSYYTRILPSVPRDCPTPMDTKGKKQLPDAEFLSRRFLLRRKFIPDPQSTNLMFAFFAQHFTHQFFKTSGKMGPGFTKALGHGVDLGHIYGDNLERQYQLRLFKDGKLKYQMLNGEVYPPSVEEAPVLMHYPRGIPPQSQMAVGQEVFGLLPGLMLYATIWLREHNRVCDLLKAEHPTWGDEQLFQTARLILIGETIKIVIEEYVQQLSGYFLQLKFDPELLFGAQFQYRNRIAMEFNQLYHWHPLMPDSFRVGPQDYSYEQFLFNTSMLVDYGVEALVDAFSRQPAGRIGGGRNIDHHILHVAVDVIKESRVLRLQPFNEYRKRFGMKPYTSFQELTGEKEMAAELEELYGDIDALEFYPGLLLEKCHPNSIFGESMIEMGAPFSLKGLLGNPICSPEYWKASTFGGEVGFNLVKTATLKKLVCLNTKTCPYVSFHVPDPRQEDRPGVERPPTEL

[7] = Inhibition of rat mPGES1

Row | Structure (SMILES) | Activity [1] | IC50 (Prostaglandin E synthase [2]) [nM] | IC50 (Prostaglandin E synthase [3]) [nM] | IC50 [4] [nM] | Activity [5] [%] | Activity [6] | IC50 [7] [nM]
1 | CC1(C)Cc2c(-c3ccccc3)c(-c3ccc(Cl)cc3)c(CC(=O)O)n2C1 [LICOFELONE] | 53.7% | 6700 | 6000 | 180 | 44.9 | 12.4% | –
2 | Cc1ccc(S(=O)(=O)NC(=O)Cc2c(-c3ccc(Cl)cc3)c(-c3ccccc3)c3n2CC(C)(C)C3)cc1 | 13.6% | 4800 | – | 260 | 32.2 | 8.6% | –
3 | O=C(O)CCc1c(-c2ccc(Cl)cc2)c(-c2ccccc2)c2n1CCC2 | – | 1800 | – | 1900 | 20.8 | – | –
4 | CC1(C)Cc2c(-c3ccccc3)c(-c3ccc4ccoc4c3)c(CC(=O)O)n2C1 | 75.8% | 6200 | – | – | 42.1 | 94% | –
5 | CC1(C)Cc2c(-c3ccccc3)c(-c3ccc(C(F)(F)F)cc3)c(CC(=O)O)n2C1 | – | – | – | 310 | 56.1 | – | –
6 | CC1(C)Cc2c(-c3ccccc3)c(-c3ccc(Cl)cc3)c(CC(=O)NS(C)(=O)=O)n2C1 | – | – | – | 230 | 63.1 | – | –
7 | O=C(O)Cc1c(-c2ccc(Cl)cc2)c(-c2ccccc2)c2n1CCC2 | – | – | – | 1600 | 65.3 | – | –
8 | CC1(C)Cc2c(-c3ccccc3)c(-c3ccc(Cl)cc3)c(CC(=O)NS(=O)(=O)c3ccccc3)n2C1 | 43.4% | 4500 | – | 250 | 28.7 | 25.8% | –
9 | CC1(C)Cc2c(-c3ccccc3)c(-c3ccc([N+](=O)[O-])cc3)c(CC(=O)O)n2C1 | – | – | – | 1500 | 58.8 | – | –
10 | CC(C)c1ccc2c(c1)c(SC(C)(C)C)c(CC(C)(C)C(=O)O)n2Cc1ccc(Cl)cc1 | 56.7% | – | – | – | 22.5 | 19.5% | 3200
11 | Cc1ccc(S(=O)(=O)NC(=O)CCc2c(-c3ccc(Cl)cc3)c(-c3ccccc3)c3n2CC(C)(C)C3)cc1 | inactive | 2100 | – | – | 23.2 | 29.2% | –
12 | CCC1(CC)Cc2c(-c3ccccc3)c(-c3ccc(Cl)cc3)c(CC(=O)NS(C)(=O)=O)n2C1 | – | 5900 | – | – | 38.5 | – | –
13 | CC1(C)Cc2c(-c3ccccc3)c(-c3ccc(C(C)(C)C)cc3)c(CC(=O)O)n2C1 | inactive | – | – | 180 | 53.8 | inactive | –
14 | CC1(C)Cc2c(-c3ccccc3)c(-c3ccc(Cl)cc3)c(Cc3nnn[nH]3)n2C1 | 46.5% | 3900 | – | 500 | 27.9 | 37.4% | –
15 | CC1(C)Cc2c(-c3ccccc3)c(-c3ccc(Cl)cc3)c(CCC(=O)O)n2C1 | inactive | 7200 | – | – | 47.4 | 82.9% | –
